Test results taken from ChEMBL document CHEMBL1141182, “Selective benzopyranone and pyrimido[2,1-a]isoquinolin-4-one inhibitors of DNA-dependent protein kinase: synthesis, structure-activity studies, and radiosensitization of a human tumor cell line in vitro” (J Med Chem, 2005).

Target: T1, Serine/threonine-protein kinase ATR (Homo sapiens, UniProt Q13535)
Assay: Inhibition of ATR kinase using rabbit polyclonal antisera
Set-up: species or system Oryctolagus cuniculus
Conditions: target entry is the homologue from another species
Summary of the method: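 ATR kinase activity measured following earlier published methods, using antisera raised against ATR amino acids 400–480.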

IC50 [µM]	Compound
> 100	O=c1cc(N2CCOCC2)oc2c(-c3ccccc3)cccc12 [LY-294002]

Target: T1, Serine/threonine-protein kinase ATR
Assay: Inhibition of ATR kinase using rabbit polyclonal antisera; No inhibition observed at 100 uM
Set-up: species or system Oryctolagus cuniculus
Conditions: target entry is the homologue from another species

IC50 [µM]	Compound
> 100	O=c1cc(N2CCOCC2)nc2c3ccccc3ccn12
> 100	CC1CN(c2cc(=O)c3ccc4ccccc4c3o2)CCO1 (stereo not given)
> 100	O=c1cc(N2CCOCC2)oc2c1ccc1ccccc12

Target: Serine/threonine-protein kinase mTOR (Homo sapiens, UniProt P42345)
Assay: Inhibition of mTOR protein isolated from HeLa cells
Conditions: not given
Summary of the method: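 mTOR immunoprecipitated from HeLa cell cytoplasmic extract. Activity measured following a prior method, with recombinant PHAS-1 as substrate.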

IC50 [µM]	Compound
5.3	O=c1cc(N2CCOCC2)nc2c3ccccc3ccn12
4.8	CC1CN(c2cc(=O)c3ccc4ccccc4c3o2)CCO1 (stereo not given)

Target: Phosphatidylinositol 4,5-bisphosphate 3-kinase catalytic subunit alpha isoform (Homo sapiens, UniProt P42336)
Assay: Inhibition of Phosphatidylinositol 3-kinase
Conditions: not given
Summary of the method: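 PI 3-kinase assay run following a prior method, with baculovirus-derived recombinant human p110α and p85α.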

Phosphatidylinositol 4,5-bisphosphate 3-kinase catalytic subunit alpha isoform, sequence (P42336 whole entry, canonical isoform): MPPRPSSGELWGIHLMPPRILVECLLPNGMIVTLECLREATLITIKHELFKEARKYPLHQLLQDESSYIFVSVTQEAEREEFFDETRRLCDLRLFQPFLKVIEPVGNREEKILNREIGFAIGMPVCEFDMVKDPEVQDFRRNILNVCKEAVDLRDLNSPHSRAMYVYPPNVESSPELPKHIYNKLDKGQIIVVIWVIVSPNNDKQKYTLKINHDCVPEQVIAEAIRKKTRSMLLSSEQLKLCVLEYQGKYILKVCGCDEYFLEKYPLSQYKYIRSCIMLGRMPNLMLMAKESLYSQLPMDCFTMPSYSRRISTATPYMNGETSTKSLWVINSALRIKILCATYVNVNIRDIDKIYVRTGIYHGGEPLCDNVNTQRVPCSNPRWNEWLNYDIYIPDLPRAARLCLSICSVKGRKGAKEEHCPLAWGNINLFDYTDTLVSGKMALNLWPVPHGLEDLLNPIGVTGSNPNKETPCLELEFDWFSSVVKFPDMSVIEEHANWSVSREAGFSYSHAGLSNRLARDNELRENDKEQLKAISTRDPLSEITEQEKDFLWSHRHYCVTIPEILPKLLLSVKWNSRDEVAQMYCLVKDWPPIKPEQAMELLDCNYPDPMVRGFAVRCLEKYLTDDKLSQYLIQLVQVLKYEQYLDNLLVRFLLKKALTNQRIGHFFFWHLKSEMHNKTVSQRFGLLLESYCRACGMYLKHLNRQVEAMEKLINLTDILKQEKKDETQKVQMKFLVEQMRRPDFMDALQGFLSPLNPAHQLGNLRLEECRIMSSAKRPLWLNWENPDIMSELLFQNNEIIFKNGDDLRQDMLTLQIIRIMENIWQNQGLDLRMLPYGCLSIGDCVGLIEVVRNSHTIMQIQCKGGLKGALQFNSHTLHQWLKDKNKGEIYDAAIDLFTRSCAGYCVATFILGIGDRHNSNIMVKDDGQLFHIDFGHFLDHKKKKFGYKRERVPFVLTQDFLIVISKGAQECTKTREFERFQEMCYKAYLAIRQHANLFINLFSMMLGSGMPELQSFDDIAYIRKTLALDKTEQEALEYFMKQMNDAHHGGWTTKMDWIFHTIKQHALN

IC50 [µM]	Compound
> 100	O=c1cc(N2CCCCC2)oc2c(-c3ccccc3)cccc12
> 100	O=c1cc(N2CCOCC2)nc2c3ccccc3ccn12
> 100	O=c1cc(N2CCSCC2)oc2c(-c3ccccc3)cccc12
2.4	CC1CN(c2cc(=O)c3ccc4ccccc4c3o2)CCO1 (stereo not given)

Target: DNA-dependent protein kinase catalytic subunit (Homo sapiens, UniProt P78527)
Assay: Inhibition of DNA dependent protein kinase isolated from HeLa cells
Format: cell-free
Conditions: not given

IC50 [µM]	Compound
> 10	COc1cccc2oc(=O)cc(N3CCOCC3)c12
5.35	Cc1ccc2oc(=O)cc(N3CCOCC3)c2c1
1.92	O=c1cc(-c2cccnc2)oc2c1ccc1ccccc12
1.2	COc1cccc2c(=O)cc(N3CCOCC3)oc12
8.05	Cc1cccc2c(N3CCOCC3)cc(=O)oc12
> 10	O=c1cc(-c2ccccc2)oc2ccccc12 [FLAVONE]
6.49	O=c1cc(N2CC[C@@H](O)C2)nc2c3ccccc3ccn12
1.75	COc1ccc2oc(=O)cc(N3CCOCC3)c2c1
0.26	S=c1cc(N2CCOCC2)oc2c1ccc1ccccc12
> 10	CN1CCN(c2cc(=O)c3ccc4ccccc4c3o2)CC1
> 10	CCC1CN(c2cc(=O)n3ccc4ccccc4c3n2)CCO1 (stereo not given)
> 10	Nc1cccc(-c2cc(=O)c3ccc4ccccc4c3o2)c1
3.19	O=c1cc(N2C[C@H]3C[C@@H]2CO3)oc2c1ccc1ccccc12
1.38	O=c1cc(N2CCSCC2)oc2c1ccc1ccccc12
8.46	O=c1cc(NCC(O)CO)nc2c3ccccc3ccn12 (stereo not given)
4.14	CC1CN(c2cc(=O)c3ccc4ccccc4c3o2)CC(C)O1 (stereo not given)
> 10	O=c1cc(NCC2CCCO2)nc2c3ccccc3ccn12 (stereo not given)
> 10	CN1CCN(c2cc(=O)n3ccc4ccccc4c3n2)CC1
1.9	O=c1cc(N2CCOCC2)c2c(ccc3ccccc32)o1
1.61	O=c1cc(N2CCSCC2)oc2c(-c3ccccc3)cccc12

IC50 [µM]	Compound
> 10	O=c1cc(NCCOc2ccccc2Br)oc2c1ccc1ccccc12
> 10	Nc1ccccc1-c1cc(=O)c2ccc3ccccc3c2o1
> 10	O=c1cc(N2CCOc3ccccc32)oc2c1ccc1ccccc12
0.39	O=c1cc(N2CCOCC2)oc2cc3ccccc3cc12
10.9	COc1cccc2c(N3CCOCC3)cc(=O)oc12
> 10	CN(CCO)c1cc(=O)n2ccc3ccccc3c2n1
11.3	COc1ccc2c(N3CCOCC3)cc(=O)oc2c1
1.65	Cc1cccc2c(=O)cc(N3CCOCC3)oc12
4.98	O=c1cc(-c2ccccc2)oc2c1ccc1ccccc12 [ALPHA-NAPHTHOFLAVONE]
> 10	O=c1cc(N2CCC[C@H](CO)C2)oc2c1ccc1ccccc12
6.17	O=c1cc(N2CCCC2)oc2c1ccc1ccccc12
> 10	O=c1cc(-c2ccccc2Cl)oc2c1ccc1ccccc12
> 10	O=c1cc(N2CCOC(CO)C2)nc2c3ccccc3ccn12 (stereo not given)
> 10	O=c1cc(-c2ccc(F)cc2)oc2c1ccc1ccccc12
1.69	O=c1cc(N2CCSCC2)nc2c3ccccc3ccn12
> 10	O=c1cc(N(CCO)Cc2ccccc2)nc2c3ccccc3ccn12
2.24	O=c1cc(N2CCOCC2)oc2ccc(-c3ccccc3)cc12
3.25	C[C@@H]1CN(c2cc(=O)n3ccc4ccccc4c3n2)C[C@H](C)O1
> 10	O=c1cc(-c2ccccc2[N+](=O)[O-])oc2c1ccc1ccccc12

Continued, molecule first:

Compound	IC50 [µM]
O=c1cc(-c2ccccc2F)oc2c1ccc1ccccc12	8.59
O=c1cc(N2CCCCC2)oc2c(-c3ccccc3)cccc12	4.67
O=c1cc(N2CCOCC2)nc2ccccn12	2
O=c1cc(NCC(O)c2cccc(O)c2)nc2c3ccccc3ccn12 (stereo not given)	> 10
O=c1cc(-c2ccncc2)oc2c1ccc1ccccc12	> 10
O=c1cc(N2CCCCC2)oc2c1ccc1ccccc12	3.81
O=c1cc(N(CCO)CCO)nc2c3ccccc3ccn12	> 10
O=c1cc(-c2ccc([N+](=O)[O-])cc2)oc2c1ccc1ccccc12	> 10
COc1ccc2c(=O)cc(N3CCOCC3)oc2c1	0.95
C#CCCN(C)c1cc(=O)n2ccc3ccccc3c2n1	> 10
O=c1cc(N2CCOCC2)nc2c3ccccc3ccn12	0.28
O=c1cc(-c2cccc([N+](=O)[O-])c2)oc2c1ccc1ccccc12	> 10
CC1(C)CN(c2cc(=O)c3ccc4ccccc4c3o2)CCO1	3.52
Nc1ccc(-c2cc(=O)c3ccc4ccccc4c3o2)cc1	7.7
O=c1cc(N2CC[S+]([O-])CC2)oc2c(-c3ccccc3)cccc12	5.71
O=c1cc(NCC2CCCO2)oc2c1ccc1ccccc12 (stereo not given)	> 10
O=c1cc(N2CCOCC2)c2cc3ccccc3cc2o1	3.24
O=c1cc(N2CCCC2)nc2c3ccccc3ccn12	6.68
O=c1cc(-c2cccc(Cl)c2)oc2c1ccc1ccccc12	> 10

Compound	IC50 [µM]
O=c1cc(N2CCCOCC2)oc2c1ccc1ccccc12	2.01
O=c1cc(NCCO)nc2c3ccccc3ccn12	> 10
O=c1cc(N2CC=CC2)nc2c3ccccc3ccn12	2.81
CC1(C)CN(c2cc(=O)n3ccc4ccccc4c3n2)CCO1	6.71
O=c1cc(N2CCNCC2)oc2c1ccc1ccccc12	> 10
OCCOCC/N=c1\cc(O)c2ccc3ccccc3c2o1	> 10
O=c1cc(N2CCOCC2)c2ccccc2o1	4.82
O=c1cc(N2CCC(O)C2)oc2c1ccc1ccccc12 (stereo not given)	9.27
O=c1cc(N2CCOCC2)oc2c3c(ccc12)CCCC3	0.36
O=c1cc(-c2ccc(Cl)cc2)oc2c1ccc1ccccc12	> 10
O=c1cc(N2CCOCC2)c2cc(Cl)ccc2o1	3.27
O=c1cc(-c2cccc(F)c2)oc2c1ccc1ccccc12	5.71
CC(O)CNc1cc(=O)n2ccc3ccccc3c2n1 (stereo not given)	> 10
O=c1cc(N2CCCCC2)c2ccccc2o1	8.81
O=c1cc(N2CCSCC2)c2cc3ccccc3cc2o1	5.15
CC1CCC(C)N(c2cc(=O)n3ccc4ccccc4c3n2)C1 (stereo not given)	> 10
CN(CC(O)c1ccccc1)c1cc(=O)n2ccc3ccccc3c2n1 (stereo not given)	10.5
CC(C)(C)c1ccc(-c2cc(=O)c3ccc4ccccc4c3o2)cc1	> 10

Target: T2, Serine-protein kinase ATM (Homo sapiens, UniProt Q13315)
Assay: Inhibition of ATM kinase using rabbit polyclonal antisera; No inhibition observed at 100 uM
Set-up: species or system Oryctolagus cuniculus
Conditions: target entry is the homologue from another species

T2 sequence (Q13315 whole entry): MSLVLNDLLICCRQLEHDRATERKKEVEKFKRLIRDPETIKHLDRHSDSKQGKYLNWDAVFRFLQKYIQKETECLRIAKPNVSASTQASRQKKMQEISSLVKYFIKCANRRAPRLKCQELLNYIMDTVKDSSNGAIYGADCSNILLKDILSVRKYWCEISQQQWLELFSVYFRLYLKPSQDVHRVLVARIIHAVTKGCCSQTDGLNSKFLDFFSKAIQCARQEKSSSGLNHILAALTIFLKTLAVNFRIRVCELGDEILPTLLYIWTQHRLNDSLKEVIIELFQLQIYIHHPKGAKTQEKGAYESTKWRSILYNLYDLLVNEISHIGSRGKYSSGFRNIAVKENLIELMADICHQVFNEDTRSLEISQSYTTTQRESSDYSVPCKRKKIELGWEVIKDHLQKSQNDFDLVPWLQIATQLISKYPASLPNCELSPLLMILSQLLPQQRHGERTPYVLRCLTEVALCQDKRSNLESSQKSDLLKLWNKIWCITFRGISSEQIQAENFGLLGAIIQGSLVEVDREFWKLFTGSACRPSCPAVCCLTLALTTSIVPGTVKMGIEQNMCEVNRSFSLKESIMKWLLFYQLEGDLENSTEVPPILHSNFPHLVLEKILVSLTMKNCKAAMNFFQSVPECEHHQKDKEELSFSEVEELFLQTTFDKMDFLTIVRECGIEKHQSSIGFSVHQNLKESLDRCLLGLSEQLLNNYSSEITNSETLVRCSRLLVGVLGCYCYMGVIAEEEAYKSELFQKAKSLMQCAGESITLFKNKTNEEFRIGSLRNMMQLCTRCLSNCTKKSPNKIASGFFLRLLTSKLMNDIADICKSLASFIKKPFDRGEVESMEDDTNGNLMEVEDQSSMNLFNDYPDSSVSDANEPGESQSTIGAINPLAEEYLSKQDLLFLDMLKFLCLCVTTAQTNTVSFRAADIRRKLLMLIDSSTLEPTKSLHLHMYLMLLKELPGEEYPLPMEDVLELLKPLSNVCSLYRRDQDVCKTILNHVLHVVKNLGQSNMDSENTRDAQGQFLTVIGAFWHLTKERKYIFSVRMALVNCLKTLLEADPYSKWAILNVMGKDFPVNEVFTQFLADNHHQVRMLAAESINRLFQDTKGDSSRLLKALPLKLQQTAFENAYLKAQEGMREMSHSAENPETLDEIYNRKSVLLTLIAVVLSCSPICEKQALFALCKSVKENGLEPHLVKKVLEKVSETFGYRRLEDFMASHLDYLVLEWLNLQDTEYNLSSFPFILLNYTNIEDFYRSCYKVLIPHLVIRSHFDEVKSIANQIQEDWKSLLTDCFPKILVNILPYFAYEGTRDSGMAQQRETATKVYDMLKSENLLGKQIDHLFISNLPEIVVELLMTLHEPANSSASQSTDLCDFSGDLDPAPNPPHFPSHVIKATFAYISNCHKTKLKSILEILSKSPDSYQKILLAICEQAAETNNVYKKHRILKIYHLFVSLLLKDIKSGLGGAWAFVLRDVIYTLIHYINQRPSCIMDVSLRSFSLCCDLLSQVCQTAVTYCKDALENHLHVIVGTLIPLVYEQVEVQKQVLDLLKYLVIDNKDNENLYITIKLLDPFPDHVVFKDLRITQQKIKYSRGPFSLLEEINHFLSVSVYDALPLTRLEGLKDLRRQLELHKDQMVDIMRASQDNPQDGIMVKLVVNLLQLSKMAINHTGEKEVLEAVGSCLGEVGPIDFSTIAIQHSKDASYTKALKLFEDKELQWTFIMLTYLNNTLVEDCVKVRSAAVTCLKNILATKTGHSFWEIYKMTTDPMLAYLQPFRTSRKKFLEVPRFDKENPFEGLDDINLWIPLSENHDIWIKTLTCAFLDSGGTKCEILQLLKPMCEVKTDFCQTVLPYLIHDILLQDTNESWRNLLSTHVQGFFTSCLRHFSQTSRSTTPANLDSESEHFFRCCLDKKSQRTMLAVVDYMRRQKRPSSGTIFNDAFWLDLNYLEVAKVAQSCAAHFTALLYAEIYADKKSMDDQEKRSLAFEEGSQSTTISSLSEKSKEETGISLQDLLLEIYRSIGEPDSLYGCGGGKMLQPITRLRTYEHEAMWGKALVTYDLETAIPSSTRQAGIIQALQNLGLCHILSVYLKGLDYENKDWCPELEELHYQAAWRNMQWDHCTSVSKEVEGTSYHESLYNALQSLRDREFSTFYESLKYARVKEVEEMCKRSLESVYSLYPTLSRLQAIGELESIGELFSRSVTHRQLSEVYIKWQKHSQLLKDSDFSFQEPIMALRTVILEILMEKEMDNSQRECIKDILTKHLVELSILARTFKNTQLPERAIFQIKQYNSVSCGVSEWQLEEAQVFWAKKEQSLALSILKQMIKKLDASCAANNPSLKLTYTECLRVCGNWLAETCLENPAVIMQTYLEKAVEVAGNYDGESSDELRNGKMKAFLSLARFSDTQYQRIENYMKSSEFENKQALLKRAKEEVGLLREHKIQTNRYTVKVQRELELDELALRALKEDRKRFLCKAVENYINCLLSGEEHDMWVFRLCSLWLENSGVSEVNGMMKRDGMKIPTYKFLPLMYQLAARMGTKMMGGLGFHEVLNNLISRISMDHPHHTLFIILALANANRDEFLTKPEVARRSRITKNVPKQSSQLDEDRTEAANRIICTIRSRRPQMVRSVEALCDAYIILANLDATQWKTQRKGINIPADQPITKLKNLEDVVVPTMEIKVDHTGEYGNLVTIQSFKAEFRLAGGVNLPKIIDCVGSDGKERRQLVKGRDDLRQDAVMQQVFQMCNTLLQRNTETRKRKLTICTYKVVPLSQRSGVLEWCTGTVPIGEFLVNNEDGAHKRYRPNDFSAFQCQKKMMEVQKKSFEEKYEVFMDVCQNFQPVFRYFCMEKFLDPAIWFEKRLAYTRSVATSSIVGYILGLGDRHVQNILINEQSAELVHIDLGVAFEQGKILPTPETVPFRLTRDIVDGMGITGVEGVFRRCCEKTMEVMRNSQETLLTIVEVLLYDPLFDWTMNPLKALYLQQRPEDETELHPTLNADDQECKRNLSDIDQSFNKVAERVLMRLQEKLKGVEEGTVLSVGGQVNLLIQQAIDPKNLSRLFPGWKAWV

IC50 [µM]	Compound
> 100	O=c1cc(N2CCOCC2)nc2c3ccccc3ccn12
> 100	CC1CN(c2cc(=O)c3ccc4ccccc4c3o2)CCO1 (stereo not given)
> 100	O=c1cc(N2CCOCC2)oc2c1ccc1ccccc12

Target: T2, Serine-protein kinase ATM
Assay: Inhibition of ATM kinase using rabbit polyclonal antisera
Set-up: species or system Oryctolagus cuniculus
Conditions: target entry is the homologue from another species
Summary of the method: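 ATM kinase activity assayed following a previously published method, using rabbit polyclonal antisera raised against the COOH-terminal 400 amino acids of ATM.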

IC50 [µM]	Compound
> 100	O=c1cc(N2CCOCC2)oc2c(-c3ccccc3)cccc12 [LY-294002]
